Measurements: ChEMBL document CHEMBL1133510, “Synthesis and evaluation of novel steroidal oxime inhibitors of P450 17 (17 alpha-hydroxylase/C17-20-lyase) and 5 alpha-reductase types 1 and 2” (J Med Chem, 2000)
Values joined by “and” are separate entries in the source; they are usually repeats but may differ in a detail not shown here. Equal values may be shown once.

Columns and labels:
[1] = molecular target: T1, Steroid 17-alpha-hydroxylase/17,20 lyase (Homo sapiens, UniProt P05093); assay: Inhibition of Cytochrome P450 17 of human testicular microsome at 25 uM progesterone; No inhibition
T1 sequence (P05093 whole entry): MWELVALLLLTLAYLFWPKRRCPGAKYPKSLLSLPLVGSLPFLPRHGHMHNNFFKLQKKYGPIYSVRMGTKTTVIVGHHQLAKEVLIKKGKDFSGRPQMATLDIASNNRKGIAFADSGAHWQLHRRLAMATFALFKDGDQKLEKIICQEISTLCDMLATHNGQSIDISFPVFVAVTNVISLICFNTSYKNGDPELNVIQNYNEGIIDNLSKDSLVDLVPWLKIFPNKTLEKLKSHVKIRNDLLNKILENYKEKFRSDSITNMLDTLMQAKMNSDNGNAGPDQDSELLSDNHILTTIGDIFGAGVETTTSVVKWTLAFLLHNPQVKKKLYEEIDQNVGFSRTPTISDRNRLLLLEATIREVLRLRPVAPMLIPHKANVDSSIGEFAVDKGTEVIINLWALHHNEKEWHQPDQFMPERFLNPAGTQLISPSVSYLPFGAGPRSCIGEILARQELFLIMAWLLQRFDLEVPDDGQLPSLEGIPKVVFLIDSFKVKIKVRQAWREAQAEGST

[2] = molecular target: T2, Steroid 17-alpha-hydroxylase/17,20 lyase (Rattus norvegicus, UniProt P11715); assay: Inhibition of Cytochrome P450 17 from rat testicular microsome at 25 uM progesterone; No inhibition
T2 sequence (P11715 whole entry): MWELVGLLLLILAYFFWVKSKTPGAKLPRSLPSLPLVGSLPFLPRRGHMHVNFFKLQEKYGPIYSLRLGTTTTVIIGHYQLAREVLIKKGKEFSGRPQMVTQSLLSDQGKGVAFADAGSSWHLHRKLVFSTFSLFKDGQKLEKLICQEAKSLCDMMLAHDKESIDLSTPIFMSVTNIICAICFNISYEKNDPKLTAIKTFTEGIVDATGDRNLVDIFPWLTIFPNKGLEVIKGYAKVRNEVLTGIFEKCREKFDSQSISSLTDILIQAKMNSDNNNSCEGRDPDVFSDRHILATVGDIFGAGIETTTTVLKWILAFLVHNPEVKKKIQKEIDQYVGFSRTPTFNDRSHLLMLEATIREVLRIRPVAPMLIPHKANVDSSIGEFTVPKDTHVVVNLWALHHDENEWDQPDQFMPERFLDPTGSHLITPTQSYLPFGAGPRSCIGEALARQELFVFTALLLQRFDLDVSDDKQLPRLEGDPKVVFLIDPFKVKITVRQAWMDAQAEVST

[3] = molecular target: T2, Steroid 17-alpha-hydroxylase/17,20 lyase; assay: Evaluated for the inhibitory activity towards Cytochrome P450 17 rat enzyme using testicular microsome at 25 uM of substrate (progesterone); set-up: species or system Testis
Method in brief: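 Testicular microsomes (human for human enzyme, rat for rat enzyme) incubated with progesterone substrate at 25 µM; product measured by RP-HPLC with UV detection. IC50 = concentration giving 50% inhibition, mean of at least two experiments.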

[4] = molecular target: T1, Steroid 17-alpha-hydroxylase/17,20 lyase; assay: Evaluated for the inhibitory activity towards Cytochrome P450 17 human enzyme using testicular microsome at 25 uM of substrate (progesterone); set-up: species or system Testis
[5] = molecular target: T3, 3-oxo-5-alpha-steroid 4-dehydrogenase 2 (Homo sapiens, UniProt P31213); assay: Evaluated for the inhibitory activity against human steroid 5-alpha-reductase type 2 from human BPH tissue at 210 nM of testosterone
T3 sequence (P31213 whole entry): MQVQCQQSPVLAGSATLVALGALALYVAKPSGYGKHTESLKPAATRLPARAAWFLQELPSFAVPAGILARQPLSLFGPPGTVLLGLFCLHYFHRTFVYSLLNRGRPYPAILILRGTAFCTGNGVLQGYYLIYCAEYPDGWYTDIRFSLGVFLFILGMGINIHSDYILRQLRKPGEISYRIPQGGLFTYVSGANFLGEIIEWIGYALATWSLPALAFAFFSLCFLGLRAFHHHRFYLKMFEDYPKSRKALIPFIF
Method in brief: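 Enzyme from prostate homogenate of BPH patients, assayed at pH 5.5 with radiolabeled testosterone at 210 nM; product separated by HPLC. IC50 taken as inhibitor concentration giving 50% inhibition; mean of at least two experiments.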

[6] = molecular target: T4, 3-oxo-5-alpha-steroid 4-dehydrogenase 1 (Homo sapiens, UniProt P18405); assay: Inhibition of Human steroid 5-alpha-reductase type I expressed in HEK293 cells; type: cell-based
T4 sequence (P18405 whole entry): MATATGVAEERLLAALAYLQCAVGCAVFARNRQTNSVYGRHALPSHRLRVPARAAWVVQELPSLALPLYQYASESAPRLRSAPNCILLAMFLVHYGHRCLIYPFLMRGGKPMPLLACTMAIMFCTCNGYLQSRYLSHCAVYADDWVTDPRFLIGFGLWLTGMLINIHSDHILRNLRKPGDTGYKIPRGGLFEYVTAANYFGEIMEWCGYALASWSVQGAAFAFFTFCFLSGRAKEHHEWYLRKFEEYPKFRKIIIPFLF
Method in brief: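 Human 5α-reductase type 1 cDNA (plasmid pRcCMV-I) stably transfected into HEK293 cells, clones chosen under G418. 300 000 cells/well attached overnight at 37 °C, then fresh DMEM/10% FCS containing 5 nM [3H]androstenedione plus inhibitor (1% DMSO) for 30 min. Supernatant extracted with ether, product measured by HPLC. IC50 taken as mean of at least three experiments.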

[7] = molecular target: T4, 3-oxo-5-alpha-steroid 4-dehydrogenase 1; assay: Evaluated for the inhibitory activity against human steroid 5-alpha-reductase type I in human DU-145 cell assay at 5 nM of androstenedione; type: cell-based
Method in brief: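 Whole human DU-145 cells as source of type 1 enzyme, incubated with radiolabeled androstenedione at 5 nM; HPLC separation of product. IC50 = inhibitor concentration giving 50% inhibition; mean of at least two experiments.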

[8] = molecular target: T1, Steroid 17-alpha-hydroxylase/17,20 lyase; assay: Inhibition of Human P450 17 and NADPH-P450 reductase co-expressed in Escherichia coli with 25 uM progesterone
[9] = molecular target: T5, Thromboxane-A synthase (Homo sapiens) (UniProt P24557); assay: Inhibition of thromboxane synthase P450 TXA2 at 50 uM
T5 sequence (whole entry): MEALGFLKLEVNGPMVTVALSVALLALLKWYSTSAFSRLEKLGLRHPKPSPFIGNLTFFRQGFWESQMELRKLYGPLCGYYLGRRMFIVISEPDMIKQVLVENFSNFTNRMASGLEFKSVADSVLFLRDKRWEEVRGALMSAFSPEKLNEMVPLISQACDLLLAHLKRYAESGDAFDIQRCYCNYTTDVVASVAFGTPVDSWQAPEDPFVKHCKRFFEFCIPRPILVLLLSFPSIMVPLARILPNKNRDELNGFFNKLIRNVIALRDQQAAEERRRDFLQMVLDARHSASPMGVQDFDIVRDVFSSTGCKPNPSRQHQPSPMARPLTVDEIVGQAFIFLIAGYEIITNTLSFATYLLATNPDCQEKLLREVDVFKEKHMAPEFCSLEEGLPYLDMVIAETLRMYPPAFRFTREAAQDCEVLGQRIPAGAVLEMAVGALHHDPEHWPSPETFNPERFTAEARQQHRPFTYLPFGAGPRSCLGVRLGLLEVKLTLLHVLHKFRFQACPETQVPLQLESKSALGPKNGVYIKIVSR
Method in brief: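 Thromboxane synthase activity measured in citrated human whole blood; inhibitor tested at 50 µM.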

[10] = molecular target: T1, Steroid 17-alpha-hydroxylase/17,20 lyase; assay: Inhibition of Cytochrome P450 17 of human testicular microsomes at 25 uM progesterone
Method in brief: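 Enzyme source was human testicular microsomes, with progesterone substrate at 25 µM and product determined by RP-HPLC with UV detection. IC50 is the inhibitor concentration giving 50% inhibition, reported as the mean of at least two experiments.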

[11] = molecular target: T2, Steroid 17-alpha-hydroxylase/17,20 lyase; assay: Inhibition of Cytochrome P450 17 from rat testicular microsome at 125 uM progesterone; No inhibition
Rattus norvegicus [12] = species: Rattus norvegicus; assay: Percent decrease in plasma testosterone after 2 hr; type: functional
Method in brief: (§1)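 Adult male Sprague-Dawley rats, 7–8 per group, each received one intraperitoneal dose of 0.019 mmol/kg in olive oil/benzyl alcohol (95:5). Blood was drawn by cardiac puncture under diethyl ether anaesthesia at 2 or 6 h. Plasma testosterone was measured by double-antibody [125I]RIA (detection limit 0.1 ng/mL) and compared with vehicle controls.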

Rattus norvegicus [13] = species: Rattus norvegicus; assay: Percent decrease in plasma testosterone after 6 hr; type: functional
Method in brief: as §1

[14] = molecular target: T5, Thromboxane-A synthase (Homo sapiens); conditions: 50 uM
[15] = molecular target: T1, Steroid 17-alpha-hydroxylase/17,20 lyase; assay: Inhibition of human Cytochrome P450 17
Method in brief: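 Human testicular microsomes with 25 µM progesterone as substrate. Product quantified by RP-HPLC with UV detection. IC50 is the mean of at least two experiments.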

[16] = molecular target: T2, Steroid 17-alpha-hydroxylase/17,20 lyase; assay: Inhibition of rat Cytochrome P450 17
Method in brief: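 Microsomes from rat testes with 25 µM progesterone as substrate. Product measured by RP-HPLC with UV detection. IC50 is the mean of at least two experiments.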

[17] = molecular target: T3, 3-oxo-5-alpha-steroid 4-dehydrogenase 2; assay: Inhibition of Human steroid 5-alpha-reductase type II expressed in HEK293 cells; type: cell-based
Method in brief: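 Stably transfected HEK293 clones expressing full-length human type 1 or type 2 cDNA; 300 000 cells per well attached overnight at 37 °C. Fresh DMEM/10% FCS with 5 nM [3H]androstenedione and inhibitor added, final DMSO 1%. Incubated 30 min (type 1) or 13 min (type 2); supernatant ether-extracted and analysed by HPLC. Mean of at least three experiments.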

| Compound | IC50 [3] [nM] | IC50 [4] [nM] | IC50 [5] | IC50 [7] [nM] | also measured |
| --- | --- | --- | --- | --- | --- |
| C/C(=N/O)[C@@]1(O)CCC2C3CC=C4CC(O)CCC4(C)C3CCC21C (some centres undefined) |  |  |  |  | IC50 [1]: Not Active; IC50 [2]: Not Active |
| C[C@]12CC[C@H](O)C=C1CC[C@H]1C3CC/C(=C/C=N\O)[C@@]3(C)CC[C@@H]12 (some centres undefined) | 140 | 180 | 430 nM |  |  |
| C/C(=N/O)[C@H]1CCC2C3CCC4=CC(=O)CCC4(C)C3CCC21C (some centres undefined) | > 125000 | > 2500 | 580 nM and 1170 nM | 1630 | IC50 [6]: 1770 nM |
| C[C@]12CC[C@H](O)CC1=CC[C@H]1C3CC/C(=C/C=N\O)[C@@]3(C)CC[C@@H]12 (some centres undefined) | 520 | 77 |  |  | IC50 [8]: 230 nM; inhibition [9]: 35% |
| C/C(=N/O)[C@H]1CC=C2[C@@H]3CC=C4C[C@@H](O)CC[C@]4(C)[C@H]3CC[C@@]21C | 125000 | 200 |  |  | IC50 [8]: 420 nM |
| C/C(=N/O)C1CC=C2C3CC=C4CC(O)CCC4(C)C3CCC21C (centres undefined) | > 125000 | > 2500 |  |  |  |
| C/C(=N/O)[C@H]1CCC2C3CC(=O)C4=CC(=O)CCC4(C)C3CCC21C (some centres undefined) |  | > 2500 | 3200 nM | > 10000 | IC50 [2]: Not Active |
| C/C(=N/O)[C@H]1CC[C@H]2[C@@H]3CC=C4C[C@@H](O)CC[C@]4(C)[C@H]3CC[C@]12C |  |  |  |  | IC50 [10]: 1650 nM; IC50 [11]: Not Active |
| C/C(CC1CCC2C3CC=C4CC(O)CCC4(C)C3CCC12C)=N\O (centres undefined) | 9800 | 1180 |  |  |  |
| CC(=O)N1CCN(c2ccc(OCC3COC(Cn4ccnc4)(c4ccc(Cl)cc4Cl)O3)cc2)CC1 (centres undefined) [KETOCONAZOLE] |  |  |  |  | Decrease (Rattus norvegicus [12]): 57%; Decrease (Rattus norvegicus [13]): 44% |
| C/C(CC1CCC2C3CCC4=CC(=O)CCC4(C)C3CCC12C)=N\O (centres undefined) | 3600 | > 2500 | 470 nM | 900 |  |
| C/C(=N/O)C1=CCC2[C@@H]3CC=C4C[C@@H](O)CC[C@]4(C)[C@H]3CC[C@]12C (some centres undefined) | > 125000 | 170 |  |  | IC50 [8]: 520 nM |
| O=C(O)c1ccc(OCCn2ccnc2)cc1 |  |  |  |  | IC50 [14]: 1100 nM |
| CC12CCC(O)CC1=CCC1C2CCC2(C)C(c3c[nH]cn3)=CCC12 (centres undefined) |  |  |  |  | IC50 [15]: 40 nM; IC50 [16]: 180 nM |
| C/C(CC1CCC2C3CC(=O)C4=CC(=O)CCC4(C)C3CCC12C)=N\O (centres undefined) |  |  | 430 nM | 900 | IC50 [6]: 2900 nM; IC50 [17]: 860 nM; IC50 [1]: Not Active; IC50 [2]: Not Active |
| C/C(=N/O)C1=CCC2C3CCC4=CC(=O)CCC4(C)C3CCC12C (centres undefined) | > 125000 | 100 | > 10000 nM | > 10000 |  |
| CC12CCC(O)CC1=CCC1C2CCC2(C)/C(=C/C=N/O)CCC12 (centres undefined) | > 125000 | > 2500 |  |  |  |
| CC12CCC(=O)C=C1CCC1C2CCC2(C)C(C/C=N/O)CCC12 (centres undefined) | 300 |  | 300 nM | 1950 | IC50 [6]: 2440 nM; IC50 [17]: 890 nM |
| CC(C)(C)NC(=O)[C@H]1CC[C@H]2[C@@H]3CC[C@H]4NC(=O)C=C[C@]4(C)[C@H]3CC[C@]12C [FINASTERIDE] |  |  |  | 40 | IC50 [6]: 540 nM; IC50 [17]: 60 nM |
